System: MS2 coat protein
Experiment: apparent Kd, MS2 coat protein; higher = weaker binding; RNA-MaP array
Method in brief: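 Binding of fluorescently labeled MS2 coat protein, at 1.5 nM to 3 μM and room temperature, was measured with or without input ligand on designed RNAs transcribed on an Illumina sequencing chip from sequenced DNA templates. Apparent Kd was defined as the median of per-cluster binding-curve fits. No design measured on fewer than 10 clusters was kept.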

[1] = designed as: ON switch for flavin mononucleotide, no ligand
[2] = ligand present: flavin mononucleotide, designed as: ON switch for flavin mononucleotide
[3] = designed as: OFF switch for flavin mononucleotide, no ligand
[4] = ligand present: flavin mononucleotide, designed as: OFF switch for flavin mononucleotide
[5] = designed as: ON switch for theophylline, no ligand
[6] = ligand present: theophylline, designed as: ON switch for theophylline

Sequence	apparent Kd [1] [nM]	apparent Kd [2] [nM]	apparent Kd [3] [nM]	apparent Kd [4] [nM]	also measured
GCAACCCUGCAGAAGGGCGGGUGUACAUGAGGAUCACCCAUGUUAUCAGCAAAGUAGCUGGAUACGCAGGAUAUGCAGUCGAGU	164	29.6	–	–	–
GCACUAGAGCAAGGAUAUAUAUCGGAAUCUACAUGAGGAUCACCCAUGUGUGUGACUUCUCGCAGAUAGAAGGUGCUCGCUGAC	–	–	433	206	–
GCAUACGGAUAGAAGGAACUCUACGAUACGACAUGAGGAUCACCCAUGUAAUAUCAGUUAAACGGUUAGGAUAUAUGGGUAGUC	81.6	41.9	–	–	–
GCAUUAGAGGACACAUGAGGAUCACCCAUGUGCAUCAUCAGAUAGGAUAUCUUAACAGAAAUUUGAGAGAAGGAUCGUGUUCGG	–	–	7.84	7.53	–
GCAUUAUUAUUAGAUACCAGUGUCGCAGGCGACAUGAGGAUCACCCAUGUAAAGUUACUCCACCCUUGGCAGCUAGUUCGACUAC	–	–	–	–	apparent Kd [5]: 103 nM; apparent Kd [6]: 26.3 nM
GCGACUUUUACCGAGGAUAUGUCGUGACACACAUGAGGAUCACCCAUGUUUCUAAGUCCUGGAAUACAGAAGGCGGUAUUAAUACA	7.53	5.42	–	–	–
GCGCGCGGUGGCGGUCAACAUGAGGAUCACCCAUGUGUGAACAGAAGGCGCGUAUGCUACCAUGGCGAGGAUAUGUUGGGUCAG	–	–	5.95	5.99	–
GCGGGAGCACAGAAGGCGGAACUAAAGCAAUUACCAAUAGUUAACAUGAGGAUCACCCAUGUGCCCGAGGAUAUGUCGAAAGUG	53.2	10.6	–	–	–
GGACAUGAGGAUCACCCAUGUAGUGGAGGGCUCAGGCUCGCAAGAAGGUUAAGAAUAUAGUCAAUAAAGGAUAUUGAGGGCCGA	–	–	21.7	19.2	–
GGACUAUCAGGAUAUACAUGAGGAUCACCCAUGUACUUUAGGUAAUGGGACUACACCGGUAGAAGGGAUUAAAG	–	–	116	84.8	–
GGCAAGUGAUAGAAGGGAUACAUGAGGAUCACCCAUGUAAGGGCGAAGCCUACCCUCCUUAAAGAUCAGGAUAUAUUGCAGACG	–	–	20.3	19.6	–
GGCCCACAUGAGGAUCACCCAUGUGUGGAUACCAGCCUCAUUUAGGGCCCUUGGCAGCCAGAUAGUAACAAGUCCGAAACACAGA	–	–	–	–	apparent Kd [5]: 93.3 nM; apparent Kd [6]: 94.1 nM
GGCCUUGUUGUUAUAGGACAUGAGGAUCACCCAUGUAUAUGUAAGGAUAUGAAUCGUAAGACGCAUCAGAAGGUACAGUACUGG	–	–	122	55.8	–
GGCGGGAAAUGAGGAUAUGGUAGUUGAGAAACGCCAGAAGGCAUUGGCAAGGCUAGAGACAUGAGGAUCACCCAUGUAAUCAUA	8.35	7	–	–	–
GGCUGCGAUGGCGGAAAUUAUUUACAUAGGCGAGGACCGGUACGGCCGCCACUCGAACGUACAUGAGGAUCACCCAUGUGAUAAU	–	–	–	–	apparent Kd (designed as: ON switch for tryptophan, no ligand): 71.8 nM; apparent Kd (ligand present: tryptophan, designed as: ON switch for tryptophan): 26.5 nM
GGGAAACAUGAGGAUCACCCAUGUAAGGAUAUAGAAGAUUCAACAUUCAAGAAUGAGACUAGAAGGUACAGAUC	–	–	20.2	17.9	–
GGGAUUCGUGUUAGGAUAUUGAGGUGUAUUCCCGACAAGAAGGAACAUGAGGAUCACCCAUGUUGGGAACUGUG	–	–	33.9	62.6	–
GGGUAACCAGUUAGGAUAUUGAAUAGUUUGAUGUUCAAGAAGGAACAUGAGGAUCACCCAUGUAUGGGACUAGA	–	–	139	174	–
GGUCGUCUAGUUAGGAUAUCAUUAUUAGAUUAAAUUGAGAAGGAACAUGAGGAUCACCCAUGUCGACAACUAUC	–	–	7.13	8.12	–
GGUUUGAACAAGAAGGUGAGUCACGAGACCCUGGGAUCUCGGGACAUGAGGAUCACCCAUGUCGUCAAGGAUAUUGUGGUGUUU	769	191	–	–	–
GUAACACUGUCAUCGCCGACAUGAGGAUCACCCAUGUGUAAGAGAAGGACCGAGACCGGGAAAUGGUAGGAUAUCUGUGGGUAG	–	–	45.1	84.5	–

Sequence	apparent Kd [1] [nM]	apparent Kd [2] [nM]	apparent Kd [3] [nM]	apparent Kd [4] [nM]	also measured
GUAUGGGCGUAACAUGAGGAUCACCCAUGUCCGAAUGCGAUGAGAAGGCCACAUAGUUGGCUGAUGGAGGAUAUCAAAGUAUAU	–	–	97.9	70.8	–
GUCAACGAAGGAUAUACAGGGAUACCCGUCGAGUACGGAGCACAUGAGGAUCACCCAUGUAGAAGGUCGGUGUG	–	–	52	142	–
GUCGAUUUUAAAUUGACAUGAGGAUCACCCAUGUCUUUAAUCAGAAGGCGGACAACAUUAUGUGCCGAGGAUAUGAUUGGAUCC	14.2	11.3	–	–	–
GUCGCGUAGCAAGGAUAUGCAAAGAGGAAAACUGCAGAAGGUGCCAUUAAAGGACAUGAGGAUCACCCAUGUGCAUUAUCCACA	53.4	30.9	–	–	–
GUGAUCAUCCGAGGAUAUUUUUCAUAGGCAUAAGGGGACAUGAGGAUCACCCAUGUAAACACCAUAAAGAAGGCGGGGCAGACC	–	–	20	15.3	–
GUGCACCGUGAGAAGGCAUAGCACGUGUCGCUGACAUGAGGAUCACCCAUGUGUUGUAAAGUGCAUGAGGAUAUCAGCCAUAGG	42.3	10.4	–	–	–
GUGCGAAUGCAAGGAUAUGUCACAUAAACUGGAACAGAAGGUGCUGCUGAACAUGAGGAUCACCCAUGUACUUGACCGGCAACU	7.6	6.81	–	–	–
GUUAUAAUUACCAAGGAUAUCACAAGGCUUACAUGAGGAUCACCCAUGUUAAUACUCACAGACCGUGAGAAGGUGGCAAGAUCGAU	21.4	16	–	–	–
GUUCCCAUAUCAGGAUAUAUUUCACAUGAGGAUCACCCAUGUUACCCGUGAAGUCGACUCUAUGUAUAGAAGGGAUGAUGGGCC	–	–	55.4	43.7	–
GUUUACAAUGUCAGGAUAUCACAGCGUACAAAUGUUGAGAAGGGACAUGAGGAUCACCCAUGUACACACCUCUU	–	–	8.04	9.29	–
GUUUUUUAAGGAUAUUCUAUUUCUAACAUGAGGAUCACCCAUGUACCCUCGUGCUAGCGAGAAGAAGGUAACAAAC	–	–	546	427	–
UAAACAUGAGGAUCACCCAUGUAUUGGAGUAACCGCAAGAGGAGAAGGACCGGAGUGAGAUUAUGGUAGGAUAUCCCAACUACA	17.6	12.1	–	–	–
UAAAGAGAAGGAUAUACAGGAAGAAAAGCCUCACAAUCGUAACAUGAGGAUCACCCAUGUAGAAGGACUAACAA	–	–	38.7	29.5	–
UAACGUACAAAAGGAUAUGCCAAUAGAAAGAUCUUACAAUAAACACAUGAGGAUCACCCAUGUAAGCAGAAGGUUUGGAAACAA	–	–	12.4	10.2	–
UACAAACCGUUAGAUGGGACAUGAGGAUCACCCAUGUAUAACAGAAGGUCAAAUUGAAACAUUCAGAAGGAUAUGUCAUACAAA	–	–	85.3	59.5	–
UACUUGAAGUUGCAGGAUAUUUAGGAUCUAACAUGAGGAUCACCCAUGUUAUAUGAGAGACGUAUAAAGAAGGGCAGCGUGAUAGA	9.4	5.9	–	–	–
UAUACACAUCCACAUGAGGAUCACCCAUGUGUGCCUCGUUCCGAGGAUAUGGGCCACGAUGUUUCCCAGAAGGCGGUCGCUAUA	–	–	15	12.7	–
UAUUUGGCGCUAGGAUAUAAAGGAACUAUUUAAUUAGAAGGAGCACGGGAACCUGAGGUACAUGAGGAUCACCCAUGUCUGAUA	17.6	19.1	–	–	–
UCACCAUGUCGAAACAUGAGGAUCACCCAUGUGAAUCAUGACAGAAGGUCUAUAGAAUGACGGAAGAAGGAUAUGUCAAUGCGC	–	–	17.8	17.4	–
UCAUGGUCUGGAGAGAGAAUUACAUGAGGAUCACCCAUGUGCAGAAGGAGUUAUCGCACAACAAACUAGGAUAUGCCAAGAAUU	98.1	152	–	–	–

— the EternaBench riboswitch data
